Data as given in ChEMBL document CHEMBL1138024, “Aryl urea analogs with broad-spectrum antibacterial activity” (Bioorg Med Chem Lett, 2004).
In brackets after ≈: the same amount, converted by molar mass.

Key:
Type in all cases: functional
[1] = system: Staphylococcus aureus; assay: In vitro antibacterial activity against Staphylococcus aureus; value ranges from 12-25 uM
[2] = system: Staphylococcus aureus; assay: In vitro antibacterial activity against Staphylococcus aureus; value ranges from 6-12 uM
[3] = system: Enterococcus faecalis; assay: Minimum inhibitory concentration against Enterococcus faecalis ATCC 29212; value ranges from 3-6 uM
[4] = system: Mus musculus; assay: In vivo antibacterial activity (Staphylococcus aureus) in a lethal murine model at a dose of 75 mg/kg; activity expressed as no. of mice alive/total tested; 7/10
[5] = system: Klebsiella pneumoniae; assay: Minimum inhibitory concentration against Klebsiella pneumoniae ATCC 13383; value ranges from 3-6 uM
[6] = system: Mus musculus; assay: In vivo antibacterial activity (Staphylococcus aureus) in a lethal murine model at a dose of 9.4 mg/kg; activity expressed as no. of mice alive/total tested; 4/10
[7] = system: Mus musculus; assay: In vivo antibacterial activity (Staphylococcus aureus) in a lethal murine model at a dose of 150 mg/kg; activity expressed as no. of mice alive/total tested; 4/10
[8] = system: Mus musculus; assay: In vivo antibacterial activity (Staphylococcus aureus) in a lethal murine model at a dose of 18.8 mg/kg; activity expressed as no. of mice alive/total tested; 6/10
[9] = system: Staphylococcus aureus; assay: Minimum inhibitory concentration against Staphylococcus aureus ATCC 13709; value ranges from 3-6 uM
[10] = system: Staphylococcus aureus; assay: Minimum inhibitory concentration against Staphylococcus aureus ATCC 13709 (+4% BSA); value ranges from 25-50 uM
Summary of the method: (§1)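 Same microdilution MIC against S. aureus ATCC 13709, but with 4% bovine serum albumin in the wells. Compound in 0.5% DMSO in water, inoculum about 10³–10⁴ CFU/well, duplicates. Growth was read as A595 after 20–24 h at 37°C against a compound-free control. MIC is reported as the range between full inhibition and viable growth.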

[11] = system: Mus musculus; assay: In vivo antibacterial activity (Staphylococcus aureus) in a lethal murine model at a dose of 37.6 mg/kg; activity expressed as no. of mice alive/total tested; 6/10
[12] = system: Mus musculus; assay: In vivo antibacterial activity (Staphylococcus aureus) in a lethal murine model at a dose of 4.6 mg/kg; activity expressed as no. of mice alive/total tested; 3/10
[13] = system: Pseudomonas aeruginosa; assay: Minimum inhibitory concentration against Pseudomonas aeruginosa ATCC 25416
[14] = system: Proteus vulgaris; assay: Minimum inhibitory concentration against Proteus vulgaris ATCC 8427; value ranges from 12-25 uM
[15] = system: Streptococcus pyogenes; assay: Minimum inhibitory concentration against Streptococcus pyogenes ATCC 49399; value ranges from 3-6 uM
[16] = system: Escherichia coli; assay: Minimum inhibitory concentration against Escherichia coli ATCC 25922; value ranges from 12-25 uM
[17] = system: Huh-7; assay: Cytotoxic concentration against Huh7 cells at 48 hours in MTT assay; details: Homo sapiens, Huh-7, 48 h
[18] = system: Enterococcus faecium; assay: Minimum inhibitory concentration against Enterococcus faecium ATCC 6569
[19] = system: Staphylococcus aureus; assay: In vitro antibacterial activity against Staphylococcus aureus; value ranges from 3-6 uM
[20] = system: Staphylococcus aureus; assay: In vitro antibacterial activity against Staphylococcus aureus
[21] = system: Staphylococcus aureus; assay: In vitro antibacterial activity against Staphylococcus aureus; value ranges from 50-100 uM
[22] = system: Staphylococcus aureus; assay: In vitro antibacterial activity against Staphylococcus aureus; value ranges from 25-50 uM
[23] = system: Klebsiella pneumoniae; assay: Minimum inhibitory concentration against Klebsiella pneumoniae ATCC 13383; value ranges from 6-12 uM
[24] = system: Mus musculus; assay: In vivo antibacterial activity (Staphylococcus aureus) in a lethal murine model at a dose of 9.4 mg/kg; activity expressed as no. of mice alive/total tested; 2/10
[25] = system: Mus musculus; assay: In vivo antibacterial activity (Staphylococcus aureus) in a lethal murine model at a dose of 18.8 mg/kg; activity expressed as no. of mice alive/total tested; 4/10
[26] = system: Staphylococcus aureus; assay: Minimum inhibitory concentration against Staphylococcus aureus ATCC 13709 (+4% BSA); value ranges from 12-25 uM; summary of the method: as §1
[27] = system: Escherichia coli; assay: Minimum inhibitory concentration against Escherichia coli ATCC 25922; value ranges from 6-12 uM
[28] = system: Mus musculus; assay: In vivo antibacterial activity (Staphylococcus aureus) in a lethal murine model at a dose of 75 mg/kg; activity expressed as no. of mice alive/total tested; 3/10
[29] = system: Mus musculus; assay: In vivo antibacterial activity (Staphylococcus aureus) in a lethal murine model at a dose of 37.6 mg/kg; activity expressed as no. of mice alive/total tested; 3/10
[30] = system: Mus musculus; assay: In vivo antibacterial activity (Staphylococcus aureus) in a lethal murine model at a dose of 4.6 mg/kg; activity expressed as no. of mice alive/total tested; 0/10
[31] = system: Enterococcus faecalis; assay: Minimum inhibitory concentration against Enterococcus faecalis ATCC 29212
[32] = system: Huh-7; assay: Cytotoxic concentration against Huh7 cells at 48 hours in MTT assay; value ranges from 25-50 uM; details: Homo sapiens, Huh-7, 48 h
[33] = system: Enterococcus faecalis; assay: Minimum inhibitory concentration against Enterococcus faecalis ATCC 29212; value ranges from 6-12 uM
[34] = system: Enterococcus faecium; assay: Minimum inhibitory concentration against Enterococcus faecium ATCC 6569; value ranges from 3-6 uM
[35] = system: Staphylococcus aureus; assay: Minimum inhibitory concentration against Staphylococcus aureus ATCC 13709 (+4% BSA); value ranges from 50-100 uM; summary of the method: as §1
[36] = system: Escherichia coli; assay: Minimum inhibitory concentration against Escherichia coli ATCC 25922
[37] = system: Streptococcus pyogenes; assay: Minimum inhibitory concentration against Streptococcus pyogenes ATCC 49399; value ranges from 1.5-3 uM
[38] = system: Klebsiella pneumoniae; assay: Minimum inhibitory concentration against Klebsiella pneumoniae ATCC 13383
[39] = system: Staphylococcus aureus; assay: Minimum inhibitory concentration against Staphylococcus aureus ATCC 13709 (+4% BSA); value ranges from 3-6 uM
[40] = system: Mus musculus; assay: In vivo antibacterial activity (Staphylococcus aureus) in a lethal murine model at a dose of 2 mg/kg; activity expressed as no. of mice alive/total tested; 10/10

Structure (SMILES): Fc1cccc(N/C(S)=N/CCCNCc2cc(Br)cc(Br)c2)c1
- MIC [1]: 25 µM (≈ 11.9 µg/mL)

Structure (SMILES): CN(CCCNC(=O)Nc1ccc(C(F)(F)F)cc1)CCCOc1ccc(Br)cc1Br
- MIC [2]: 12 µM (≈ 6.81 µg/mL)
- MIC [3]: 6 µM (≈ 3.4 µg/mL)
- No. of animals alive [4]: 7
- MIC [5]: 6 µM (≈ 3.4 µg/mL)
- No. of animals alive [6]: 4
- No. of animals alive [7]: 4
- No. of animals alive [8]: 6
- MIC [9]: 6 µM (≈ 3.4 µg/mL)
- MIC [10]: 50 µM (≈ 28.4 µg/mL)
- No. of animals alive [11]: 6
- No. of animals alive [12]: 3
- MIC [13]: > 100 µM
- MIC [14]: 25 µM (≈ 14.2 µg/mL)
- MIC [15]: 6 µM (≈ 3.4 µg/mL)
- MIC [16]: 25 µM (≈ 14.2 µg/mL)
- CC50 [17]: > 100 µM
- MIC [18]: > 100 µM

Structure (SMILES): Cc1ccc(N/C(S)=N/CCCNCc2cc(Br)cc(Br)c2)cc1
- MIC [1]: 25 µM (≈ 11.8 µg/mL)

Structure (SMILES): S=C(NCCCNCc1cc(Br)cc(Br)c1)Nc1ccc(Cl)cc1
- MIC [2]: 12 µM (≈ 5.9 µg/mL)

Structure (SMILES): O=C(NCCCNCc1ccc(OC(F)(F)F)cc1)Nc1ccc(C(F)(F)F)cc1
- MIC [19]: 6 µM (≈ 2.61 µg/mL)

Structure (SMILES): S=C(NCCCNCc1cc(Br)cc(Br)c1)Nc1ccccc1Cl
- MIC [1]: 25 µM (≈ 12.3 µg/mL)

Structure (SMILES): COc1ccccc1/N=C(\S)NCCCNCc1cc(Br)cc(Br)c1
- MIC [20]: > 100 µM

Structure (SMILES): O=C(NCCCNCc1cc(Br)cc(Br)c1)Nc1ccc(OC(F)(F)F)cc1
- MIC [2]: 12 µM (≈ 6.3 µg/mL)

Structure (SMILES): O=C(NCCCNCc1cc(C(F)(F)F)cc(C(F)(F)F)c1)Nc1ccc(C(F)(F)F)cc1
- MIC [21]: 100 µM (≈ 48.7 µg/mL)

Structure (SMILES): COc1cc(CNCCCNC(=O)Nc2ccc(C(F)(F)F)cc2)cc(OC)c1
- MIC [21]: 100 µM (≈ 41.1 µg/mL)

Structure (SMILES): O=C(NCCCNCCCOc1ccc(Br)cc1Br)Nc1ccc(C(F)(F)F)cc1
- MIC [19]: 6 µM (≈ 3.32 µg/mL)

Structure (SMILES): CN(C)c1ccc(CNCCCNC(=O)Nc2ccc(C(F)(F)F)cc2)cc1
- MIC [1]: 25 µM (≈ 9.86 µg/mL)

Structure (SMILES): O=[N+]([O-])c1ccc(N/C(S)=N/CCCNCc2cc(Br)cc(Br)c2)cc1
- MIC [1]: 25 µM (≈ 12.6 µg/mL)

Structure (SMILES): S=C(NCCCNCc1cc(Br)cc(Br)c1)Nc1ccc(Br)cc1
- MIC [1]: 25 µM (≈ 13.4 µg/mL)

Structure (SMILES): O=C(NCCCNCc1cc(Cl)cc(Cl)c1)Nc1ccc(C(F)(F)F)cc1
- MIC [2]: 12 µM (≈ 5.04 µg/mL)

Structure (SMILES): N#Cc1ccc(NC(=S)NCCCNCc2cc(Br)cc(Br)c2)cc1
- MIC [22]: 50 µM (≈ 24.1 µg/mL)

Structure (SMILES): O=C(NCCCNCc1ccccc1)Nc1ccc(C(F)(F)F)cc1
- MIC [21]: 100 µM (≈ 35.1 µg/mL)

Structure (SMILES): O=C(NCCCNCc1cc(Br)cc(Br)c1)Nc1cccc(C(F)(F)F)c1
- MIC [2]: 12 µM (≈ 6.11 µg/mL)

Structure (SMILES): O=C(NCCCNCc1ccc(-c2ccccc2)cc1)Nc1ccc(C(F)(F)F)cc1
- MIC [19]: 6 µM (≈ 2.56 µg/mL)
- MIC [23]: 12 µM (≈ 5.13 µg/mL)
- No. of animals alive [24]: 2
- No. of animals alive [25]: 4
- MIC [9]: 6 µM (≈ 2.56 µg/mL)
- MIC [26]: 25 µM (≈ 10.7 µg/mL)
- MIC [27]: 12 µM (≈ 5.13 µg/mL)
- No. of animals alive [28]: 3
- No. of animals alive [29]: 3
- MIC [13]: > 100 µM
- No. of animals alive [30]: 0
- MIC [14]: 25 µM (≈ 10.7 µg/mL)
- MIC [15]: 6 µM (≈ 2.56 µg/mL)
- MIC [31]: > 100 µM
- MIC [18]: > 100 µM
- CC50 [32]: 50 µM

Structure (SMILES): Fc1ccccc1/N=C(\S)NCCCNCc1cc(Br)cc(Br)c1
- MIC [22]: 50 µM (≈ 23.8 µg/mL)

Structure (SMILES): O=C(NCCCNCc1cc(Br)cc(Br)c1O)Nc1ccc(C(F)(F)F)cc1
- MIC [20]: > 100 µM

Structure (SMILES): CC(C)(C)c1ccc(CNCCCNC(=O)Nc2ccc(C(F)(F)F)cc2)cc1
- MIC [19]: 6 µM (≈ 2.44 µg/mL)
- MIC [5]: 6 µM (≈ 2.44 µg/mL)
- MIC [9]: 6 µM (≈ 2.44 µg/mL)
- MIC [27]: 12 µM (≈ 4.89 µg/mL)
- MIC [13]: > 100 µM
- MIC [14]: 25 µM (≈ 10.2 µg/mL)
- MIC [33]: 12 µM (≈ 4.89 µg/mL)
- MIC [15]: 6 µM (≈ 2.44 µg/mL)
- MIC [34]: 6 µM (≈ 2.44 µg/mL)
- MIC [35]: 100 µM (≈ 40.7 µg/mL)

Structure (SMILES): CC(=O)NCC1CN(c2ccc(N3CCOCC3)c(F)c2)C(=O)O1 (single isomer, unassigned) [LINEZOLID]
- MIC [36]: > 100 µM
- MIC [3]: 6 µM (≈ 2.02 µg/mL)
- MIC [19]: 6 µM (≈ 2.02 µg/mL)
- MIC [9]: 6 µM (≈ 2.02 µg/mL)
- MIC [37]: 3 µM (≈ 1.01 µg/mL)
- MIC [13]: > 100 µM
- MIC [38]: > 100 µM
- MIC [14]: 25 µM (≈ 8.43 µg/mL)
- MIC [39]: 6 µM (≈ 2.02 µg/mL)
- MIC [18]: > 100 µM

Structure (SMILES): CN[C@H](CC(C)C)C(=O)N[C@H]1C(=O)N[C@@H](CC(N)=O)C(=O)N[C@H]2C(=O)N[C@H]3C(=O)N[C@H](C(=O)N[C@H](C(=O)O)c4cc(O)cc(O)c4-c4cc3ccc4O)[C@H](O)c3ccc(c(Cl)c3)Oc3cc2cc(c3O[C@@H]2O[C@H](CO)[C@@H](O)[C@H](O)[C@H]2O[C@H]2C[C@](C)(N)[C@H](O)[C@H](C)O2)Oc2ccc(cc2Cl)[C@H]1O [VANCOMYCIN]
- No. of animals alive [40]: 10
